# Source: article PMC11904669 (ACS Omega, 2025)
# *1 amine or outer side, *2 acyl side, *3 side chain or, on linkers, in order; H or OH if unused. Where a SMILES comes first, the peptide text is derived from it. Where no end group is shown, it is not given here. Side-chain parts run from the residue outwards. The star is where a group is joined. C20 diacid = O=C(O)CCCCCCCCCCCCCCCCCCC(=O)*; γGlu = O=C(O)[C@H](CCC(=O)[*:2])N[*:1]; PEG2 = NCCOCCOCCC(=O)O
# Experiments:
# [1] = tested on: CCl4-induced liver fibrosis model; test: SOD in liver tissue, CCl4-induced liver fibrosis model; assay type: in vivo, mouse; conditions: CCl4 mice, 250 μg/kg i.p. daily for 4 weeks, n = 5
# [2] = tested on: CCl4-induced liver fibrosis model; test: Serum AST, CCl4-induced liver fibrosis model; assay type: in vivo, mouse; conditions: CCl4 mice, 250 μg/kg i.p. daily for 4 weeks
# Outline: (§1)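 CCl4 (20% in corn oil, s.c., every 2 days, 8 weeks) fibrotic male C57BL/6J mice received test compound 250 μg/kg i.p. daily for the last 4 weeks. After the final dose, mice were fasted 9 h and euthanized 8 h later. Blood was drawn retro-orbitally under anesthesia and spun at 1000g for 15 min; serum was stored at −80 °C. ALT or AST was measured by commercial kit; n = 5.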
# [3] = tested on: p-Smad3; test: Western blot of p-Smad3/Smad3 in liver, CCl4-induced liver fibrosis model; assay type: in vivo, mouse; conditions: CCl4 mice, 250 μg/kg i.p. daily for 4 weeks
# Outline: (§2)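 Male C57BL/6J mice with CCl4 fibrosis (20% in corn oil s.c., every 2 days, 8 weeks) received test compound 250 μg/kg i.p. daily over the final 4 weeks. Liver tissue was snap-frozen and stored at −80 °C, then lysed in RIPA buffer and BCA-quantified. Samples went through SDS-PAGE and PVDF transfer, overnight primary antibody at 4 °C, and ECL. Phospho-protein densitometry was normalized to GAPDH; n = 5.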
# [4] = Serum stability analysis; assay type: in vitro ADME
# Outline: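 Peptide (5 mM) was incubated in mouse serum at 37 °C for 0, 0.25, 1, 2, 4, 8, 16 and 24 h. Reactions were quenched with ice-cold acetonitrile, vortexed 10 s and left 1 min. Water containing 1% TFA was then added, the mix was centrifuged at 13,000g for 10 min, and the supernatant was collected for analysis.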
# [5] = tested on: CCl4-induced liver fibrosis model; test: GSH in liver tissue, CCl4-induced liver fibrosis model; assay type: in vivo, mouse; conditions: CCl4 mice, 250 μg/kg i.p. daily for 4 weeks, n = 5
# [6] = tested on: CCl4-induced liver fibrosis model; test: Serum ALT, CCl4-induced liver fibrosis model; assay type: in vivo, mouse; conditions: CCl4 mice, 250 μg/kg i.p. daily for 4 weeks
# Outline: as §1
# [7] = tested on: CCl4-induced liver fibrosis model; test: Hydroxyproline in liver tissue, CCl4-induced liver fibrosis model; assay type: in vivo, mouse; conditions: CCl4 mice, 250 μg/kg i.p. daily for 4 weeks, n = 5
# Outline: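 Liver fibrosis was induced in male C57BL/6J mice (6–8 wk) by s.c. 20% CCl4 in corn oil (5 mL/kg) every 2 days for 8 weeks, with corn-oil controls. Test compound was given at 250 μg/kg i.p. daily for the final 4 weeks. Livers were snap-frozen in liquid nitrogen, kept at −80 °C, and assayed for hydroxyproline; n = 5.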
# [8] = tested on: α-SMA; test: Western blot of α-SMA in TGF-β-induced LX2 cells; assay type: cell-based, human; conditions: TGF-β-treated LX2 cells, 10 μM, 24 h, Western blot (Figure 4)
# Outline: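 LX2 human hepatic stellate cells were grown in DMEM with 10% FBS and 1% penicillin-streptomycin at 37 °C, 5% CO2. Cells were induced with TGF-β (10 ng/mL) with or without 10 μM test compound for 24 h. Lysates in RIPA buffer were BCA-quantified, run on SDS-PAGE and transferred to PVDF. Primary antibody was applied overnight at 4 °C, then ECL detection. Densitometry was normalized to GAPDH; n = 3.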
# [9] = tested on: COL1α1; test: Western blot of COL1α1; assay type: cell-based, human; conditions: TGF-β-treated LX2 cells, 10 μM, 24 h, Western blot (Figure 4)
# [10] = tested on: C57BL/6J mice; test: General observation of mice during peptide treatment; assay type: in vivo, mouse; conditions: CCl4 mice, 250 μg/kg i.p. daily for 4 weeks
# Outline: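 Male C57BL/6J mice (6–8 wk, 20–24 g) received 20% CCl4 in corn oil s.c. (5 mL/kg) every 2 days for 8 weeks, with corn-oil-injected controls. Test compound was given i.p. at 250 μg/kg daily over the last 4 weeks. Appearance, behavior and food intake were observed, and body weight was monitored (n = 5−7).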
# [11] = tested on: CCl4-induced liver fibrosis model; test: Liver histology; assay type: in vivo, mouse; conditions: CCl4 mice, 250 μg/kg i.p. daily for 4 weeks
# Outline: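 CCl4 model: male C57BL/6J mice, s.c. 20% CCl4 in corn oil every 2 days for 8 weeks, test compound 250 μg/kg i.p. daily during the last 4 weeks. Livers were fixed in 10% formaldehyde, deparaffinized and rehydrated. Sections got H&E, Sirius red (10 fields at 20× per liver) and IHC for α-SMA and COL1α1. Positive area was quantified excluding large bile ducts and vessels; n = 5.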
# [12] = tested on: p-ERK; test: Western blot of p-Erk/Erk in liver, CCl4-induced liver fibrosis model; assay type: in vivo, mouse; conditions: CCl4 mice, 250 μg/kg i.p. daily for 4 weeks
# Outline: as §2
# [13] = tested on: FN and COL1α1; test: Western blot of FN and COL1α1 in TGF-β-induced LX2 cells; assay type: cell-based, human; conditions: 10 μM
# [14] = tested on: LX2 cells; test: CCK-8 assay of cell growth; assay type: cell-based, human; conditions: high concentration 64.0 μM
molecule,measurement,setting,value
CC(C)C[C@H](NC(=O)[C@@H]1CCCN1C(=O)[C@H](Cc1ccccc1)NC(=O)CNC(=O)[C@@H]1CCCN1C(=O)[C@H](C)NC(=O)[C@H](CCCCNC(=O)CCOCCOCCNC(=O)CCOCCOCCNC(=O)CC[C@H](NC(=O)CCCCCCCCCCCCCCCCCCC(=O)O)C(=O)O)NC(=O)CNC(=O)[C@H](Cc1ccccc1)NC(=O)[C@@H](N)[C@@H](C)O)C(=O)NCC(=O)N[C@@H](CO)C(N)=O [S6-FA] (H-TFGK([PEG2-PEG2-γGlu-C20 diacid])APGFPLGS-NH2),content of SOD in liver tissue versus CCl4 group,[1],significantly higher
same,AST serum level,[2],remarkably reduced
same,phosphorylation of Smad3 in liver,[3],effectively inhibited
same,half-life at 5 mM,[4]; mouse,~24 h
same,content of GSH in liver tissue versus CCl4 group,[5],significantly higher
same,ALT serum level,[6],remarkably reduced
same,HYP content in liver tissue,[7],significantly decreased
same,expression of α-SMA,[8],conspicuously decreased
same,expression of COL1α1,[9],conspicuously decreased
same,"appearance, behavior, food intake, body weight",[10],no abnormalities
same,collagen deposition (Sirius red),[11]; n = 5,more efficacious outcomes in reducing collagen deposition compared to T6-S
same,fibrosis markers α-SMA and COL1α1 (IHC),[11]; versus control group and T6-S group,notably lower
same,phosphorylation of ERK in liver,[12],effectively inhibited
CC(C)C[C@@H]1NC(=O)[C@@H]2CCCN2C(=O)[C@H](Cc2ccccc2)NC(=O)CNC(=O)[C@@H]2CCCN2C(=O)[C@H](C)NC(=O)CNC(=O)CNC(=O)[C@H](Cc2ccccc2)NC(=O)[C@H]([C@@H](C)O)NC(=O)[C@H](CO)NC(=O)CNC1=O [S19] (cyclo(APGFPLGSTFGG)),effect on expression of FN and COL1α1,[13],diminished the inhibitory impacts
TFGGAPGFPLGS [T6-S],growth of LX2 cells (CCK-8),[14],did not affect the growth
same,peptide detectable by HPLC after incubation in serum,"[4]; mouse serum, 37 °C, 5 mM peptide, RP-HPLC-MS, 1 h",50%
"TFGGAPGFPLGSPLSSVFPR [T6, reference compound]",growth of LX2 cells (CCK-8),[14],did not affect the growth
TFGKAPGFPLGS [S6],"appearance, behavior, food intake, body weight",[10],no abnormalities
